The record followed here is the array DNA melting data of Ke et al. (doi:10.1101/2024.01.08.574731).

Data set [1] can be described thus: folding enthalpy; higher = less favourable; fluorescence melt of hairpins on a sequencing array, two-state fit. To be noted: sodium 0.088 M. In outline:
(§1)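 Hairpins were imaged by Cy3 fluorescence on a sequenced MiSeq flow cell with annealed Cy3 and quencher oligos, in 50 mM Na-HEPES pH 8.0, 25 mM NaCl, in 2.5 °C steps up to 60 °C. Bootstrapped two-state fits of normalised signals gave melting temperature and folding enthalpy. Four replicates were combined by inverse variance, and fitted temperatures were raised by 9.35 °C to match UV melts.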

The nature of data set [2]: melting temperature; fluorescence melt of hairpins on a sequencing array, two-state fit, raised by 9.35 °C to match UV melts. To be noted: sodium 0.088 M. The procedure, abridged: as §1

As to GCTCTGCGAAAGCTAAGC (((..((....))..))), the folding enthalpy in data set [1] was -56.1 kJ/mol. Moreover, the Tm in data set [2] amounted to 37.9 °C.
For the sequence GCTCTGGCGAAAGCCAGC (((..(((....)))))), in data set [1], the folding enthalpy was -28.5 kJ/mol. The Tm in data set [2] came to 31.5 °C.
On to GCTCTTCCGAAAGGAAGC (((..(((....)))))), for which the folding enthalpy in data set [1] is -37.7 kJ/mol. Moreover, the Tm in data set [2] was found to be 37.2 °C.
On to GCTCTTGCGAAAGCAAGC (((..(((....)))))), for which, in data set [1], the folding enthalpy is -36.1 kJ/mol. In data set [2], the Tm was found to be 36.2 °C.
As to GCTCTTGGAAACAGGAGC ((((.((....)).)))), the folding enthalpy in data set [1] was -142 kJ/mol. Besides, the Tm in data set [2] was 48.9 °C.
As for GCTGAATCGAAAGATAGC (((..(((....)))))), the folding enthalpy in data set [1] is -72.3 kJ/mol. Also, the Tm in data set [2] came to 31.9 °C.
For GCTGACGAAAGTCACAGC ((((((....)))..))), the folding enthalpy in data set [1] was -64.6 kJ/mol. In addition, in data set [2], the Tm came to 45.3 °C.
For the sequence GCTGACGAAAGTCCTAGC ((((((....)))..))), in data set [1], the folding enthalpy is -71.1 kJ/mol. Further, the Tm in data set [2] turned out to be 34.3 °C.
With GCTGAGACGAAAGTCAGC (((..(((....)))))), the folding enthalpy in data set [1] is -89.7 kJ/mol. The Tm in data set [2] stood at 49.1 °C.
As to GCTGAGCGAAAGCAAAGC (((..((....))..))), the folding enthalpy in data set [1] was -119 kJ/mol. The Tm in data set [2] is 60.2 °C.
As for GCTGAGCGAAAGCAGAGC (((..((....))..))), the folding enthalpy in data set [1] was -71.2 kJ/mol. Besides, the Tm in data set [2] was 45.9 °C.
Turning to GCTGAGCGAAAGCCCAGC ((((.((....)).)))), the folding enthalpy in data set [1] is -199 kJ/mol. The Tm in data set [2] is 63.9 °C.
Consider GCTGAGCGAAAGCCTAGC (((..((....))..))), for which, in data set [1], the folding enthalpy was -68.6 kJ/mol. In addition, in data set [2], the Tm worked out at 48.4 °C.
In the case of GCTGAGCGAAAGCGCGGC ((.(.((....)).).)), in data set [1], the folding enthalpy is -110 kJ/mol. In data set [2], the Tm came to 63 °C.
For the sequence GCTGAGCGAAAGCTGAGC (((.(((....))).))), the folding enthalpy in data set [1] was -169 kJ/mol. Besides, the Tm in data set [2] was 55 °C.
On to GCTGAGCGAAAGCTTTGC ((..(((....)))..)), for which the folding enthalpy in data set [1] was -79.9 kJ/mol. In addition, in data set [2], the Tm came out at 47.9 °C.
GCTGAGGAAACTCAGC ((((((....)))))): the folding enthalpy in data set [1] was -158 kJ/mol. In addition, the Tm in data set [2] was determined as 63.5 °C.
On to GCTGAGGGAAACCTCAGC (((((((....))))))), for which, in data set [1], the folding enthalpy was -189 kJ/mol. Further, the Tm in data set [2] was 69.2 °C.
Turning to GCTGAGGGAAACTTCGGC ((.((.(....).)).)), the folding enthalpy in data set [1] was -121 kJ/mol. Also, the Tm in data set [2] was found to be 33.8 °C.
For GCTGATCGAAAGATAGC (((.(((....)))))), in data set [1], the folding enthalpy was -96.5 kJ/mol. The Tm in data set [2] is 41.5 °C.
For the sequence GCTGCAGGAAACCGCAGC (((((.(....).))))), the folding enthalpy in data set [1] is -138 kJ/mol. Moreover, the Tm in data set [2] is 57.8 °C.
For the sequence GCTGCAGGAAACTGCGGC ((.((((....)))).)), the folding enthalpy in data set [1] is -174 kJ/mol. Moreover, the Tm in data set [2] was found to be 61.6 °C.
Take GCTGCAGGAAACTGTGGC ((..(((....)))..)): in data set [1], the folding enthalpy is -108 kJ/mol. Besides, the Tm in data set [2] turned out to be 46.5 °C.
Taken in the same sequence, the figures for GCTGCCGAAAGGCATAGC ((((((....)))..))) were -62.7 kJ/mol and 51.6 °C.
Taken in the same sequence, the figures for GCTGCCGAAAGGCCAGC ((((((....))).))) were -102 kJ/mol and 61.5 °C.
Regarding GCTGCCGAAAGGCCGAGC ((((((....)))..))), in data set [1], the folding enthalpy is -58.4 kJ/mol. Besides, the Tm in data set [2] is 43.6 °C.
With GCTGCCGAAAGGCTAAGC ((((((....)))..))), the folding enthalpy in data set [1] is -70.2 kJ/mol. Besides, the Tm in data set [2] came out at 53.8 °C.
GCTGCCGGAAACGACAGC ((((.((....)).)))): the folding enthalpy in data set [1] is -191 kJ/mol. Further, in data set [2], the Tm is 55.2 °C.
Taken in the same sequence, the figures for GCTGCGCGAAAGCACGGC ((.(.((....)).).)) were -111 kJ/mol and 59.1 °C.
Taken in the same sequence, the figures for GCTGCGCGAAAGCACTGC ((.(.((....)).).)) were -101 kJ/mol and 53.3 °C.
Taken in the same sequence, the figures for GCTGCGCGAAAGCGAAGC (((.(((....))).))) were -124 kJ/mol and 69.1 °C.
GCTGCGTCGAAAGACAGC (((..(((....)))))): the folding enthalpy in data set [1] is -60.5 kJ/mol. The Tm in data set [2] turned out to be 47.1 °C.
In the case of GCTGGAACGAAAGTTAGC (((..(((....)))))), in data set [1], the folding enthalpy is -75.6 kJ/mol. For the same sequence, in data set [2], the Tm turned out to be 33.9 °C.
As for GCTGGACGAAAGTCTAGC (((.(((....))).))), the folding enthalpy in data set [1] was -164 kJ/mol. Besides, in data set [2], the Tm is 62.4 °C.
For the sequence GCTGGCACGAAAGTGAGC (((..(((....)))))), in data set [1], the folding enthalpy is -59 kJ/mol. The Tm in data set [2] stood at 36.9 °C.
Taken in the same sequence, the figures for GCTGGCCGAAAGGCAAGC (((.(((....))).))) were -107 kJ/mol and 68.9 °C.
Turning to GCTGGCGAAAGCCGCAGC ((((((....)))..))), the folding enthalpy in data set [1] was -54.1 kJ/mol. For the same sequence, the Tm in data set [2] stood at 52.4 °C.
